# Experimental data as given in PMC11842550 (Scientific Reports, 2025).
# Entries after “also recorded” stand apart in the source; their conditions may differ. Where two headings read alike, the source gives them in different places. Bridges are numbered along the chain shown (N, C = ends). Where no end group is shown, it is not given here.
# Experiments:
# [1] = system: cystic form of Borrelia; assay: Inhibition of conversion of cystic form into spirochetal form; format: cell-based, Borrelia garinii (strain SKT-7.1); details: for recovery of cystic Borrelia and transformation into the spirochetal form: peptides 1.66 µM for 16 h
# How it was run: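 Cysts formed by 1:1 dilution of early-log culture in serum-free BSK-II, 2 weeks at 15 °C. 2 × 10^3 cysts exposed 16 h to test compound (two-fold series, 3.33–0.05 µM) in serum-free BSK-II, then pelleted and compound removed. Regrown 15 days at 33 °C in serum-containing BSK-II. Counted by flow cytometry; % inhibition vs PBS control; doxycycline 50 nM control.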
# [2] = system: Borrelia; assay: Dot blot binding of individual phage clones to Borrelia; design: species or system Borrelia garinii (strain SKT-7.1); details: spirochetes fixed on PVDF membrane, anti-M13 antibody
# How it was run: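 2 µl Borrelia (PBS, OD600 1.2) are spotted on activated PVDF, air-dried, fixed with 4% paraformaldehyde for 10 min, dried overnight and blocked for 1 h. Individual phage clones from the third panning (10^11) are added for 1 h with shaking. After PBS-0.05% Tween washes, anti-M13 pIII mAb (1:1000) then IRDye […] anti-mouse (1:15000) are applied, 1 h each. Read at 800 nm. No-phage negative control.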
# [3] = system: spirochetal form of Borrelia; format: cell-based, Borrelia garinii (strain SKT-7.1); details: 5 days, 33 °C; for viability of Borrelia (spirochetal form): peptide 1.67 µM, triplicate; for inhibition of the spiral form of Borrelia: 0.41 µM
# How it was run: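 Early-log Borrelia (BSK-II with 6% rabbit serum, 33 °C, about 2 weeks) are counted by flow cytometry. 2 × 10^3 cells go into 200 µl fresh BSK-II with test peptide at 6.67, 3.33, 1.67 or 0 µM, 33 °C for 5 days, then are recounted by flow cytometry. Percent inhibition is relative to 0 µM. Follow-up runs use 0.83, 0.41, 0.20 and 0.10 µM. Doxycycline (50 µM–5 nM) is the positive control.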
# [4] = system: brain microvascular endothelial cells (BMECs); assay: Cell-ELISA binding to endothelial cells; details: 2 µg peptide, fixed BMEC monolayer, triplicate
# How it was run: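 BMEC monolayers in 96 wells are washed with PBS and fixed in 4% paraformaldehyde for 10 min, then blocked. They are incubated with 2 µg His-tagged test peptide and washed with PBS-T. Bound peptide is detected with HisProbe-HRP (1:1000, 1 h, room temperature) and TMB (25 min), stopped with 2 M H2SO4, read at 450 nm. Triplicates. Negative controls omit cells or peptide.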
# [5] = system: Borrelia; assay: ELISA binding of Bor peptides to Borrelia; design: species or system Borrelia garinii (strain SKT-7.1); details: for affinity to spirochetal form, cystic form and trypsin-shaved Borrelia (ELISA): 2 µg/well
# How it was run: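 Paraformaldehyde-fixed early-log Borrelia in microtiter wells are incubated 1 h with His-tagged test peptide, 2 µg/well for screening. Two-fold dilutions from 2.6 µM to 86 nM are used for concentration dependence, with the peptide-omitted background subtracted. Detection: five PBS-T washes, HisProbe-HRP (1:1000, 0.5% BSA, 1 h, room temperature), TMB 25 min, 2 M H2SO4 stop, 450 nm. Triplicates. Negative controls omit Borrelia or peptide.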
# [6] = system: HEK293T cells; assay: Cell toxicity, XTT assay; format: cell-based; details: 3.33 µM, 24 h, six replicates
# How it was run: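 HEK293T cells are grown in high-glucose DMEM with 2 mM L-glutamine and 5% FBS (37 °C, 5% CO2) to 70% confluence. They get test peptide at 3.33 or 0 µM for 24 h. XTT reagent is added for 3 h and read at 450 nm. Controls are PBS (negative) and 0.1% Triton X. Six replicates. Metabolic activity is blank-subtracted sample ×100 over blank-subtracted PBS control.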
# [7] = system: BBB model (BMECs, cell line D3); format: in vitro ADME; details: 1 µg/ml Cy5.5 labelled, luminal to abluminal
# How it was run: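 D3 BMECs (5 × 10^5) are seeded on collagen-I-coated transwell inserts (1 µm pores) in complete endothelial medium. Barrier is confirmed by TEER and dextran. Cy5.5-NHS-labelled truncated OspA fragments (beta sheets 10–11 or 12–16), angiopep-2-Cy5.5 or CF770 dextran go luminally at 1 µg/ml, 37 °C. Abluminal fluorescence (650/705 nm; 770/797 nm) is read at 1, 2 and 3 h and converted by standard curves.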
# [8] = system: bacterial cell wall; details: cited from earlier work
# [9] = system: spirochetal form of Borrelia as well as biofilm; details: compared to antibiotics; cited from earlier work
compound,measurement,setting,value
"C[C@H]1c2cccc(O)c2C(=O)C2=C(O)[C@]3(O)C(=O)C(C(N)=O)=C(O)[C@@H](N(C)C)[C@@H]3[C@@H](O)[C@@H]21 [doxycycline, reference compound]",inhibition of transformation and recovery of cysts into the spirochetal form,[1]; 0.05 µM for 16 h,did not inhibit
ACGYSSFNRCGGGS (disulfide 2-10 (inferred)) [Ph.Bor-16],binding of phage clone to Borrelia in dot blot,[2],best binders
ACHNETQKMCGGGS (disulfide 2-10 (inferred)) [Ph.Bor-9],binding of phage clone to Borrelia in dot blot,[2],best binders
ACHNTPHHLCGGGS (disulfide 2-10 (inferred)) [Ph.Bor-23],binding of phage clone to Borrelia in dot blot,[2],best binders
ACHNTSARVCGGGS (disulfide 2-10 (inferred)) [Ph.Bor-29],binding of phage clone to Borrelia in dot blot,[2],best binders
ACLKLGEKWCGGGS (disulfide 2-10 (inferred)) [Ph.Bor-1],binding of phage clone to Borrelia in dot blot,[2],best binders
ACNVRTCHDCGGGS (disulfide (positions not given here)) [Ph.Bor-24],binding of phage clone to Borrelia in dot blot,[2],best binders
ACPRGIGLQCGGGS (disulfide 2-10 (inferred)) [Ph.Bor-26],binding of phage clone to Borrelia in dot blot,[2],best binders
ACQPRNLNNCGGGS (disulfide 2-10 (inferred)) [Ph.Bor-18],binding of phage clone to Borrelia in dot blot,[2],best binders
ACRGATPMSCGGGS (disulfide 2-10 (inferred)) [Ph.Bor-8],binding of phage clone to Borrelia in dot blot,[2],best binders
ACTPSFSKICGGGS (disulfide 2-10 (inferred)) [Ph.Bor-11],binding of phage clone to Borrelia in dot blot,[2],best binders
MRGSHHHHHHGSNEKGETSEKTIVRANGTRLEYTDIKSDGIEGRVDGGGGSDDDDKMACGYSSFNRCGGGS (disulfide 59-67 (inferred)) [Bor-16],recovery of cystic Borrelia and transformation into the spirochetal form,[1],significantly reduced
same,viability of Borrelia (spirochetal form),[3],< 50%
same,binding to brain microvascular endothelial cells (cell-ELISA),[4],bind endothelial cells
MRGSHHHHHHGSNEKGETSEKTIVRANGTRLEYTDIKSDGIEGRVDGGGGSDDDDKMACPRGIGLQCGGGS (disulfide 59-67 (inferred)) [Bor-26],recovery of cystic Borrelia and transformation into the spirochetal form,[1],significantly reduced
same,viability of Borrelia (spirochetal form),[3],< 50%
same,binding to brain microvascular endothelial cells (cell-ELISA),[4],bind endothelial cells
MRGSHHHHHHGSNEKGETSEKTIVRANGTRLEYTDIKSDGIEGRVDGGGGSDDDDKMACQPRNLNNCGGGS (disulfide 59-67 (inferred)) [Bor-18],inhibition of the spiral form of Borrelia,[3],more than 50%
same,viability of Borrelia (spirochetal form),[3],< 50%
same,binding to brain microvascular endothelial cells (cell-ELISA),[4],bind endothelial cells
same,"affinity to spirochetal form, cystic form and trypsin-shaved Borrelia (ELISA)",[5],showed affinity for all three forms
same,"Absorbance450 in ELISA, binding to Borrelia","[5]; peptide 0.08 µM, early log phase Borrelia, negative control subtracted",0.8
same,binding to Borrelia in ELISA compared with other peptides,"[5]; peptide 0.16 µM, early log phase Borrelia",significantly higher; also recorded: showed binding affinity
MRGSHHHHHHGSNEKGETSEKTIVRANGTRLEYTDIKSDGIEGRVDGGGGSDDDDKMACTPSFSKICGGGS (disulfide 59-67 (inferred)) [Bor-11],growth inhibition of cystic form,"[1]; 0.41 µM, 16 h exposure, t-test p < 0.05",inhibiting growth significantly
same,recovery of cystic Borrelia and transformation into the spirochetal form,[1],significantly reduced
same,inhibition of the spiral form of Borrelia,[3],more than 50%
same,viability of Borrelia (spirochetal form),[3],< 50%
same,effect on cell metabolic activity (XTT),[6],no adverse effects
same,binding to brain microvascular endothelial cells (cell-ELISA),[4],bind endothelial cells
same,"affinity to spirochetal form, cystic form and trypsin-shaved Borrelia (ELISA)",[5],showed affinity for all three forms
NEKGETSEKTIVRANGTRLEYTDIKSDG [O-BBB],crossing of BBB model compared with angiopep-2,[7]; 2nd hr,comparable to that of angiopep-2
same,crossing of BBB model compared with angiopep-2,[7]; 3rd hr,significantly higher than that of angiopep-2
same,borreliacidal effect on spirochetal form,[3]; 6.67 µM,no borreliacidal effect
same,effect on cell metabolic activity (XTT),[6],no adverse effects
same,binding to brain microvascular endothelial cells (cell-ELISA),[4],bind endothelial cells
same,affinity to Borrelia (ELISA),"[5]; 2 µg peptide per well, fixed Borrelia, HisProbe-HRP, 450 nm, triplicate",no affinity for Borrelia
melittin,time to destabilise the bacterial cell wall,[8],roughly 75 min
same,effect on the spirochetal form of Borrelia as well as biofilm,[9],significant effect
